Laboratory results as given in ChEMBL document CHEMBL4251743, “Absolute Configuration and Pharmacology of the Poison Frog Alkaloid Phantasmidine” (J Nat Prod, 2018).
Activity calls are given as the source filed them. The rule behind the calls is not given here.

Key:
[1] = system: Mus musculus; assay: Toxicity in iv dosed albino mouse measured after 1 hr; assay type: organism-based; settings: in vivo
[2] = molecular target: T1, Neuronal acetylcholine receptor; alpha3/beta4 (Rattus norvegicus, UniProt P04757+P12392); assay: Displacement of [3H]epibatidine from alpha3beta4 nAChR (unknown origin) expressed in HEK cell membranes after 4 hrs by liquid scintillation counting method
Outline: (§1)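 Incubation was 4 h at room temperature, followed by rapid filtration, washing and liquid scintillation counting. Nonspecific binding was defined with 300 μM nicotine. Values are the mean ± SEM of four measurements.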

[3] = molecular target: T2, Neuronal acetylcholine receptor; alpha4/beta2 (Rattus norvegicus, UniProt P09483+P12390); assay: Displacement of [3H]epibatidine from alpha4beta2 nAChR (unknown origin) expressed in HEK cell membranes after 4 hrs by liquid scintillation counting method; outline: as §1
[4] = molecular target: T3, Neuronal acetylcholine receptor subunit alpha-7 (Rattus norvegicus, UniProt Q05941); assay: Displacement of [3H]epibatidine from alpha7 nAChR (unknown origin) expressed in HEK cell membranes after 4 hrs by liquid scintillation counting method; outline: as §1
[5] = species: Homo sapiens; assay: Selectivity ratio of Ki for displacement of [3H]epibatidine from alpha3beta4 nAChR (unknown origin) expressed in HEK cell membranes to Ki for displacement of [3H]epibatidine from alpha4beta2 nAChR (unknown origin) expressed in HEK cell membranes
[6] = molecular target: Neuronal acetylcholine receptor; assay: Displacement of [3H]epibatidine from rat forebrain nAChR after 4 hrs by liquid scintillation counting method; outline: as §1
[7] = molecular target: T1, Neuronal acetylcholine receptor; alpha3/beta4; assay: Agonist activity at rat alpha3beta4 nAChR by cell-based rubidium flux assay
Outline: (§2)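 Stably transfected cells expressing rat α3β4 or human α4β2 nAChR were used near confluence. They were preloaded with 86Rb+, washed, stimulated with test agonist, and the medium was separated before lysis. Efflux was taken as medium counts over total counts. Results are the mean ± SEM of 3–4 independent experiments.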

[8] = molecular target: Neuronal acetylcholine receptor; alpha3/beta4 (Rattus norvegicus) (UniProt P04757+P12392); assay: Agonist activity at rat alpha3beta4 nAChR by cell-based rubidium flux assay relative to 100 uM nicotine
Outline: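 Stably transfected cells expressing rat α3β4 or human α4β2 nAChR were used near confluence. They were preloaded with 86Rb+, washed, stimulated with test agonist, and the medium was separated before lysis. Efflux was taken as medium counts over total counts. […] Results are the mean ± SEM of 3–4 independent experiments.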

[9] = molecular target: T4, Neuronal acetylcholine receptor; alpha4/beta2 (Homo sapiens, UniProt P17787+P43681); assay: Agonist activity at human alpha4beta2 nAChR by cell-based rubidium flux assay; outline: as §2
[10] = molecular target: T4, Neuronal acetylcholine receptor; alpha4/beta2; assay: Agonist activity at human alpha4beta2 nAChR by cell-based rubidium flux assay relative to 100 uM nicotine; outline: as §2
[11] = species: Homo sapiens; assay: Selectivity ratio of EC50 for agonist activity at rat alpha3beta4 nAChR (unknown origin) to EC50 for agonist activity at alpha4beta2 nAChR (unknown origin)
[12] = molecular target: T2, Neuronal acetylcholine receptor; alpha4/beta2; assay: Agonist activity at rat alpha4beta2 expressed in Xenopus oocytes at -60 mV holding potential by electrophysiology method; assay type: cell-based
Outline: (§3)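 Defolliculated X. laevis oocytes were injected with about 50 nL of rat subunit mRNA at 1 μg/μL. For α3β2 and α4β2 the subunits were mixed 1:1. Recording was by two-electrode voltage clamp at −60 mV and about 24 °C, with perfusion in HEPES-buffered NaCl/KCl/CaCl2/MgCl2. Agonist was applied for 3–4 s every 4–5 min. Peak currents were normalised to 1 mM ACh (nAChR) or 10 μM mCPBG (5-HT3A) and fitted to the Hill equation.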

[13] = molecular target: T5, Neuronal acetylcholine receptor; alpha4/beta2 (Rattus norvegicus) (UniProt P09483+P12390); assay: Agonist activity at rat alpha4beta2 expressed in Xenopus oocytes at -60 mV holding potential by electrophysiology method relative to acetylcholine; assay type: cell-based; outline: as §3
[14] = molecular target: T3, Neuronal acetylcholine receptor subunit alpha-7; assay: Agonist activity at rat alpha7 nAChR expressed in Xenopus oocytes at -60 mV holding potential by electrophysiology method; assay type: cell-based; outline: as §3
[15] = molecular target: Neuronal acetylcholine receptor subunit alpha-7 (Rattus norvegicus) (UniProt Q05941); assay: Agonist activity at rat alpha7 nAChR expressed in Xenopus oocytes at -60 mV holding potential by electrophysiology method relative to acetylcholine; assay type: cell-based; outline: as §3
[16] = system: Mus musculus; assay: Toxicity in iv dosed Swiss-Webster mouse; assay type: organism-based; settings: in vivo
Outline: (§4)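 Weanling male White Swiss-Webster mice (15–20 g) were fasted for 12 h. Compound in physiological buffered saline was given intravenously via the tail vein. Mice were then returned to their pens for observation of signs.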

[17] = system: Mus musculus; assay: Toxicity in Swiss-Webster mouse assessed as piloerection at 10 mg/kg, iv; assay type: organism-based; settings: in vivo; outline: as §4
[18] = system: Mus musculus; assay: Toxicity in Swiss-Webster mouse assessed as elevated respiration at 10 mg/kg, iv; assay type: organism-based; settings: in vivo; outline: as §4
[19] = system: Mus musculus; assay: Toxicity in Swiss-Webster mouse assessed as hyperactivity at 10 mg/kg, iv; assay type: organism-based; settings: in vivo; outline: as §4
[20] = system: Mus musculus; assay: Toxicity in Swiss-Webster mouse assessed as piloerection at 40 ug/kg, iv; assay type: organism-based; settings: in vivo, 0.04 mg/kg; outline: as §4
[21] = system: Mus musculus; assay: Toxicity in Swiss-Webster mouse assessed as elevated respiration at 40 ug/kg, iv; assay type: organism-based; settings: in vivo, 0.04 mg/kg; outline: as §4
[22] = system: Mus musculus; assay: Toxicity in Swiss-Webster mouse assessed as piloerection at 40 ug/kg, iv measured within 1 min; assay type: organism-based; settings: in vivo, 0.04 mg/kg; outline: as §4
[23] = system: Mus musculus; assay: Toxicity in Swiss-Webster mouse assessed as elevated respiration at 40 ug/kg, iv measured within 1 min; assay type: organism-based; settings: in vivo, 0.04 mg/kg; outline: as §4
[24] = system: Mus musculus; assay: Toxicity in Swiss-Webster mouse assessed as piloerection at 50 ug/kg, iv; assay type: organism-based; settings: in vivo, 0.05 mg/kg; outline: as §4
[25] = system: Mus musculus; assay: Toxicity in Swiss-Webster mouse assessed as elevated respiration at 50 ug/kg, iv; assay type: organism-based; settings: in vivo, 0.05 mg/kg; outline: as §4
[26] = system: Mus musculus; assay: Toxicity in Swiss-Webster mouse assessed as hyperactivity at 50 ug/kg, iv; assay type: organism-based; settings: in vivo, 0.05 mg/kg; outline: as §4
[27] = system: Mus musculus; assay: Toxicity in Swiss-Webster mouse assessed as death at 50 ug/kg, iv measured within 30 secs; assay type: organism-based; settings: in vivo, 0.05 mg/kg, 0.5 min; outline: as §4
[28] = system: Mus musculus; assay: Toxicity in Swiss-Webster mouse assessed as tonic-clonic seizures at 50 ug/kg, iv measured within 30 secs; assay type: organism-based; settings: in vivo, 0.05 mg/kg, 0.5 min; outline: as §4
[29] = molecular target: Neuronal acetylcholine receptor; alpha3/beta2 (Rattus norvegicus, UniProt P04757+P12390); assay: Agonist activity at rat alpha3beta2 expressed in Xenopus oocytes at -60 mV holding potential by electrophysiology method; assay type: cell-based; outline: as §3
[30] = molecular target: T6, Neuronal acetylcholine receptor; alpha3/beta2 (Rattus norvegicus) (UniProt P04757+P12390); assay: Agonist activity at rat alpha3beta2 expressed in Xenopus oocytes at -60 mV holding potential by electrophysiology method relative to acetylcholine; assay type: cell-based; outline: as §3
[31] = molecular target: T7, 5-hydroxytryptamine receptor 3A (Rattus norvegicus, UniProt P35563); assay: Agonist activity at rat 5HT3A expressed in Xenopus oocytes at -60 mV holding potential by electrophysiology method; assay type: cell-based; outline: as §3
T7 sequence (P35563 whole entry): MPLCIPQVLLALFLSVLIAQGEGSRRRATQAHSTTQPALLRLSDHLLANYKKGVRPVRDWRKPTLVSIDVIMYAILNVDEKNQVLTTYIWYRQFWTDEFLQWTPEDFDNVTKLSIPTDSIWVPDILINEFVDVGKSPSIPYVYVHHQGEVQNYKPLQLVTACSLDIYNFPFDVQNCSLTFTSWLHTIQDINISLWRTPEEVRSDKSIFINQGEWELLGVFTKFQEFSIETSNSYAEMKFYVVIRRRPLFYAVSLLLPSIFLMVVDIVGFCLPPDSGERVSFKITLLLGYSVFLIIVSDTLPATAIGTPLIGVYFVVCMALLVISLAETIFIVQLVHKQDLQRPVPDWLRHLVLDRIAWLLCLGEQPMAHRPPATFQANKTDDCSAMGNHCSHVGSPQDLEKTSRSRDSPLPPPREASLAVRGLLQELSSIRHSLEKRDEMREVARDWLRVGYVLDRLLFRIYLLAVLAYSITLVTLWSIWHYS

[32] = molecular target: T8, 5-hydroxytryptamine receptor 3A (Rattus norvegicus) (UniProt P35563); assay: Agonist activity at rat 5HT3A expressed in Xenopus oocytes at -60 mV holding potential by electrophysiology method relative to metachlorophenylbiguanide; assay type: cell-based; outline: as §3
T8 sequence (whole entry): T7 sequence (P35563 whole entry)

[33] = molecular target: T6, Neuronal acetylcholine receptor; alpha3/beta2 (Rattus norvegicus); assay: Agonist activity at rat alpha3beta2 expressed in Xenopus oocytes at 10 nM at -60 mV holding potential in presence of dihydro-beta-erythroidine by electrophysiology method; assay type: cell-based
[34] = molecular target: T5, Neuronal acetylcholine receptor; alpha4/beta2 (Rattus norvegicus); assay: Agonist activity at rat alpha4beta2 expressed in Xenopus oocytes at 10 nM at -60 mV holding potential in presence of dihydro-beta-erythroidine by electrophysiology method; assay type: cell-based
[35] = molecular target: Neuronal acetylcholine receptor subunit alpha-7 (Rattus norvegicus) (UniProt Q05941); assay: Agonist activity at rat alpha7 nAChR expressed in Xenopus oocytes at 10 uM at -60 mV holding potential by electrophysiology method in presence of methyllycaconitine; assay type: cell-based
[36] = molecular target: T8, 5-hydroxytryptamine receptor 3A (Rattus norvegicus); assay: Agonist activity at rat 5HT3A expressed in Xenopus oocytes at 100 uM at -60 mV holding potential in presence of tropisetron by electrophysiology method; assay type: cell-based
Outline: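 Oocytes expressing rat 5-HT3A were held at −60 mV under two-electrode voltage clamp. Tropisetron (30 nM) was pre-applied for 2 min before 100 μM agonist was applied, with n=4.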

[37] = species: Rattus norvegicus; assay: Selectivity ratio of EC50 for rat alpha7 nAChR expressed in Xenopus oocytes to EC50 rat alpha4beta2 expressed in Xenopus oocytes; assay type: cell-based

T2 sequence (P09483 whole entry): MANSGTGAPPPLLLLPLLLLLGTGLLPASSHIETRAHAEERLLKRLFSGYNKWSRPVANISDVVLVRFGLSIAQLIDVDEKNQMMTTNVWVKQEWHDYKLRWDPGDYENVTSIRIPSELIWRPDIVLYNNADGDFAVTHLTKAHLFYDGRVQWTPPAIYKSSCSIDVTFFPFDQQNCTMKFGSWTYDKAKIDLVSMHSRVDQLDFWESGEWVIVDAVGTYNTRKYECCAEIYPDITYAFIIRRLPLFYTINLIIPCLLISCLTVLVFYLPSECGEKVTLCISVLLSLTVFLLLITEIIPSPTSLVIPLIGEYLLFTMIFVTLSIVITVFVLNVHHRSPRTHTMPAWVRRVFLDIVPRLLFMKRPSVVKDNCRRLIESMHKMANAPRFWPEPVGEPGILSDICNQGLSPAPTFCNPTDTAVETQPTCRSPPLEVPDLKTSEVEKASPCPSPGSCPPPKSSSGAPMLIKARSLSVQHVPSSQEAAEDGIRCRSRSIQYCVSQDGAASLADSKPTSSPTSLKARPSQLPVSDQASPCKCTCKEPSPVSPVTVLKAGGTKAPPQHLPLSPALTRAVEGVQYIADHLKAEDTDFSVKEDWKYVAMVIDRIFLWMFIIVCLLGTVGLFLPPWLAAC
T2 sequence (P12390 whole entry): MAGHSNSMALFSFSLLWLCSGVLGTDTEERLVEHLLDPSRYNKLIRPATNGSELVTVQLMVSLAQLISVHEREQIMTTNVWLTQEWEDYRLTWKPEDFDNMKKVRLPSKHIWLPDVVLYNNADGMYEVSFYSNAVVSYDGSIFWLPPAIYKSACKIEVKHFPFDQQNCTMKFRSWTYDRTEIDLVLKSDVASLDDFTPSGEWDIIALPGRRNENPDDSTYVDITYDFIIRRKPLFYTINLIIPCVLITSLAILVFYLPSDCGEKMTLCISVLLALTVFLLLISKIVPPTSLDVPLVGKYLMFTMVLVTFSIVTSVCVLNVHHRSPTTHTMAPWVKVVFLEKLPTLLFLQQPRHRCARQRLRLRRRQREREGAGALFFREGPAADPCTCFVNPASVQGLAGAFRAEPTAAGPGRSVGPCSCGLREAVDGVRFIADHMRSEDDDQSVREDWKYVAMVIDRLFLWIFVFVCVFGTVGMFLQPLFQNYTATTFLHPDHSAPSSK
T1 sequence (P04757 whole entry): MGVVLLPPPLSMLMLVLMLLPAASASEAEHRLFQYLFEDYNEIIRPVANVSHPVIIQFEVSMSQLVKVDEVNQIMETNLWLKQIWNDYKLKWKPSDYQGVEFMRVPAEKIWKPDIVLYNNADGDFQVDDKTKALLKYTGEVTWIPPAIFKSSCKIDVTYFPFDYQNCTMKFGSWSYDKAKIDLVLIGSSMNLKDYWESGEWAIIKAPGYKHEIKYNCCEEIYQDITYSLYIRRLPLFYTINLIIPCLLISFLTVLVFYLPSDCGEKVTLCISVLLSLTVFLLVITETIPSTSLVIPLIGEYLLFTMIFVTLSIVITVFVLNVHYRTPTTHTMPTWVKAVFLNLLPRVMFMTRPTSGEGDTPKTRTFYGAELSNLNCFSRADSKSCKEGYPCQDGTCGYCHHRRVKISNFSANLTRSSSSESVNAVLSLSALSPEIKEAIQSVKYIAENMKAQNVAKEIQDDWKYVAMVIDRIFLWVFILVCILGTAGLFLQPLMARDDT
T1 sequence (P12392 whole entry): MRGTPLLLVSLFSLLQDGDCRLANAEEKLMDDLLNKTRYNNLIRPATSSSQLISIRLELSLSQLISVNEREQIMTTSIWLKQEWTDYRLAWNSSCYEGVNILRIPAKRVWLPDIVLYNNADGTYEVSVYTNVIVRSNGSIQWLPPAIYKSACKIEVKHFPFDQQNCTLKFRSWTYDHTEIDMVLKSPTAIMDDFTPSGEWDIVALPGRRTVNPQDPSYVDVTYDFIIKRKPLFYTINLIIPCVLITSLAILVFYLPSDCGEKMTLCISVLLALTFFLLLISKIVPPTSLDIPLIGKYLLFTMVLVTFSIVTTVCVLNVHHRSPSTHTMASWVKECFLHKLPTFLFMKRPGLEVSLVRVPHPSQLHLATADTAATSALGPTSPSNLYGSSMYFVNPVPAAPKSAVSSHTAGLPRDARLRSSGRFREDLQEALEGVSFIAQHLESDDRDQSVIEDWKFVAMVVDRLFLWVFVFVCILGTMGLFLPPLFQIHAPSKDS
T4 sequence (P17787 whole entry): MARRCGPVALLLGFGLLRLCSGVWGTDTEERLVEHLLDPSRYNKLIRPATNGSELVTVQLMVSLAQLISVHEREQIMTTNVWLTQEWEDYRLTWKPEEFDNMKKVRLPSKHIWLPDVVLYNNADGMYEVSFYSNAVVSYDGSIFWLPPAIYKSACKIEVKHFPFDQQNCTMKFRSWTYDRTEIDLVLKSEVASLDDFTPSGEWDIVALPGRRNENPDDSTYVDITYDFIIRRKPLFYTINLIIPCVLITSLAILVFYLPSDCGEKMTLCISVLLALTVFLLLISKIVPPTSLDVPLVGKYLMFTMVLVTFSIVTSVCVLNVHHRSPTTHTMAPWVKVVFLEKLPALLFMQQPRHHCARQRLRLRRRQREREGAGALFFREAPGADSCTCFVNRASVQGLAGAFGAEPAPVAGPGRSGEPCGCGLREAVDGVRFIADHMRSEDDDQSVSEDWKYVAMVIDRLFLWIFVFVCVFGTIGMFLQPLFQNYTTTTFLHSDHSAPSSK
T4 sequence (P43681 whole entry): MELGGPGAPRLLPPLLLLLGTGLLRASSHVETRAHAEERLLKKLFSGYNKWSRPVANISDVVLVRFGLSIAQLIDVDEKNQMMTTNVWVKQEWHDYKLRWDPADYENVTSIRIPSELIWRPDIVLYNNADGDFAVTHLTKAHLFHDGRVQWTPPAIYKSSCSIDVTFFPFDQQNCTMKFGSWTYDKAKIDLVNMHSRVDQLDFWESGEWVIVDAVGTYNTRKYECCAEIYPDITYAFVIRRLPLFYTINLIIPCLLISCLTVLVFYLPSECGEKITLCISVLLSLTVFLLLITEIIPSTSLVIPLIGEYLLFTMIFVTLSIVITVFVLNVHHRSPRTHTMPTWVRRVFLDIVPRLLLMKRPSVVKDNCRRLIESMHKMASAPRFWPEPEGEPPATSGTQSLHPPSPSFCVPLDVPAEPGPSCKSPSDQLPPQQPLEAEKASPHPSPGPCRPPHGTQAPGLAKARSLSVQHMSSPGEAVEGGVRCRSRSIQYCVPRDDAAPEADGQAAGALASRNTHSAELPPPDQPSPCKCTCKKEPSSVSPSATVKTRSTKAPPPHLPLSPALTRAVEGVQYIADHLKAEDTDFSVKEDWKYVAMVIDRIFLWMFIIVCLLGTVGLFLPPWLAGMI
Chain of Neuronal acetylcholine receptor subunit alpha-7 (Rattus norvegicus) (Q05941 whole entry): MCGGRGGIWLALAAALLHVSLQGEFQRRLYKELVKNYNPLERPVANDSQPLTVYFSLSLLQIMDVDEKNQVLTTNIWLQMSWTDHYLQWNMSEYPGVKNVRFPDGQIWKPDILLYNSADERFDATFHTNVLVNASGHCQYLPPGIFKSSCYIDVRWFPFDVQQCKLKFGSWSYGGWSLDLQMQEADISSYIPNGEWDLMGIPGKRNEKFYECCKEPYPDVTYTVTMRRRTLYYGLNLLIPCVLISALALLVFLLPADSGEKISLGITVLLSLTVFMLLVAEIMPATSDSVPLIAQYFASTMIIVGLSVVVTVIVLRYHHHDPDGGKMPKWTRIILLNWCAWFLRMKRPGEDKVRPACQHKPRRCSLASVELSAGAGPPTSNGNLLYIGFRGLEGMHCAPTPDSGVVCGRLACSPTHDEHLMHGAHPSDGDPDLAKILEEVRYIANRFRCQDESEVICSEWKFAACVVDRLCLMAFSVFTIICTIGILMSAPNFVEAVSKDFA
T3 sequence (Q05941 whole entry): as above
Chain of Neuronal acetylcholine receptor; alpha3/beta2 (P04757 whole entry): as the sequence (P04757 whole entry) above
Chain of Neuronal acetylcholine receptor; alpha3/beta2 (P12390 whole entry): as the sequence (P12390 whole entry) above

Row | SMILES | LD50 [1] [mg/kg] | Ki [2] [nM] | Ki [3] [nM] | Ki [4] [nM] | Ratio Ki [5] | Ki [6] [nM] | EC50 [7] [nM] | Emax [8] [%] | EC50 [9] [nM] | Emax [10] [%] | Ratio EC50 [11] | EC50 [12] [nM] | Imax [13] [%] | EC50 [14] [nM] | Imax [15] [%] | LD50 [16] [mg/kg] | other results
1 | O=c1cccc2n1C[C@@H]1CNC[C@H]2C1 [CYTISINICLINE] | 1.73 |  |  |  |  |  |  |  |  |  |  |  |  |  |  |  | 
2 | Clc1ccc2c(n1)O[C@@]13CC[C@@H]1NC[C@@H]23 [PHANTASMIDINE] |  | 390 | 12 | 130 | 33 | 29 | 27000 | 53 | 56000 | 110 | 0.49 | 45 | 0.43 | 21000 | 1.02 | > 10 | Activity [17]: Toxic; Activity [18]: Toxic; Activity [19]: Toxic
3 | Clc1ccc(C2CC3CCC2N3)cn1 (racemic) [EPIBATIDINE] |  |  |  |  |  |  |  | 114 |  | 135 |  |  |  |  |  | 0.0015 | 
4 | Clc1ccc2c(n1)O[C@]13CC[C@H]1NC[C@H]23 |  | 9.1 | 0.27 | 4.4 | 34 | 0.87 | 570 | 91 | 200 | 45 | 2.9 | 1.5 | 0.37 | 4000 | 1.1 | 0.072 | Activity [20]: Toxic; Activity [21]: Toxic; Activity [22]: Non-Toxic; Activity [23]: Non-Toxic; Activity [24]: Toxic; Activity [25]: Toxic; Activity [26]: Toxic; Activity [27]: Toxic; Activity [28]: Toxic
5 | CN1CCC[C@H]1c1ccccc1 | 0.3 |  |  |  |  |  |  |  | 2100 |  |  |  |  |  |  |  | 
6 | Clc1ccc2c(n1)OC13CCC1NCC23 (racemic) |  | 11 | 0.35 | 5.4 | 31 | 1.1 | 750 | 91 | 200 | 42 | 3.7 | 3.1 | 0.32 | 9900 | 1.08 | 0.27 | EC50 [29]: 19000 nM; Imax [30]: 0.25%; EC50 [31]: 29000 nM; Imax [32]: 0.79%; Activity [33]: inactive; Activity [34]: inactive; Activity [35]: inactive; Activity [36]: inactive; Ratio EC50 [37]: 3200
